Laboratory results published in ChEMBL document CHEMBL2062435, “Synthesis and in vitro antibacterial activity of gemifloxacin derivatives containing a substituted benzyloxime moiety” (2012).

Experiments:
Assay type in all cases: functional
[1] = test system: Pseudomonas aeruginosa; test: Antimicrobial activity against extended spectrum beta-lactamases-producing Pseudomonas aeruginosa 10-15 after 18-24 hrs by two-fold serial dilution method
In short: (§1)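 Agar-medium twofold serial dilution against Gram-positive and Gram-negative strains; MIC taken as the lowest compound concentration giving complete inhibition of bacterial growth after incubation at 35 °C for 18-24 h.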

[2] = test system: Escherichia coli; test: Antimicrobial activity against extended spectrum beta-lactamases-producing Escherichia coli 10-3 after 18-24 hrs by two-fold serial dilution method; in short: as §1
[3] = test system: Pseudomonas aeruginosa; test: Antimicrobial activity against Pseudomonas aeruginosa 10-12 after 18-24 hrs by two-fold serial dilution method; in short: as §1
[4] = test system: Streptococcus pneumoniae; test: Antimicrobial activity against extended spectrum beta-lactamases-producing Streptococcus pneumoniae 10-1 after 18-24 hrs by two-fold serial dilution method; in short: as §1
[5] = test system: Staphylococcus aureus; test: Antimicrobial activity against Staphylococcus aureus ATCC […] after 18-24 hrs by two-fold serial dilution method; in short: as §1
[6] = test system: Staphylococcus aureus; test: Antimicrobial activity against extended spectrum beta-lactamases-producing methicillin-sensitive Staphylococcus aureus 10-13 after 18-24 hrs by two-fold serial dilution method; in short: as §1
[7] = test system: Staphylococcus epidermidis; test: Antimicrobial activity against extended spectrum beta-lactamases-producing methicillin-sensitive Staphylococcus epidermidis 10-13 after 18-24 hrs by two-fold serial dilution method; in short: as §1
[8] = test system: Klebsiella pneumoniae; test: Antimicrobial activity against extended spectrum beta-lactamases-producing Klebsiella pneumoniae 10-1 after 18-24 hrs by two-fold serial dilution method; in short: as §1
[9] = test system: Klebsiella pneumoniae; test: Antimicrobial activity against Klebsiella pneumoniae 10-3 after 18-24 hrs by two-fold serial dilution method; in short: as §1
[10] = test system: Streptococcus pneumoniae; test: Antimicrobial activity against extended spectrum beta-lactamases-producing Streptococcus pneumoniae 10-4 after 18-24 hrs by two-fold serial dilution method; in short: as §1
[11] = test system: Klebsiella pneumoniae; test: Antimicrobial activity against extended spectrum beta-lactamases-producing Klebsiella pneumoniae 10-3 after 18-24 hrs by two-fold serial dilution method; in short: as §1
[12] = test system: Klebsiella pneumoniae; test: Antimicrobial activity against extended spectrum beta-lactamases-producing Klebsiella pneumoniae 10-2 after 18-24 hrs by two-fold serial dilution method; in short: as §1
[13] = test system: Escherichia coli; test: Antimicrobial activity against extended spectrum beta-lactamases-producing Escherichia coli 10-4 after 18-24 hrs by two-fold serial dilution method; in short: as §1
[14] = test system: Escherichia coli; test: Antimicrobial activity against extended spectrum beta-lactamases-producing Escherichia coli 10-2 after 18-24 hrs by two-fold serial dilution method; in short: as §1
[15] = test system: Staphylococcus epidermidis; test: Antimicrobial activity against extended spectrum beta-lactamases-producing methicillin-sensitive Staphylococcus epidermidis 10-15 after 18-24 hrs by two-fold serial dilution method; in short: as §1
[16] = test system: Pseudomonas aeruginosa; test: Antimicrobial activity against extended spectrum beta-lactamases-producing Pseudomonas aeruginosa 10-9 after 18-24 hrs by two-fold serial dilution method; in short: as §1
[17] = test system: Enterococcus faecalis; test: Antimicrobial activity against Enterococcus faecalis 10-7 after 18-24 hrs by two-fold serial dilution method; in short: as §1
[18] = test system: Staphylococcus epidermidis; test: Antimicrobial activity against extended spectrum beta-lactamases-producing methicillin-sensitive Staphylococcus epidermidis 10-11 after 18-24 hrs by two-fold serial dilution method; in short: as §1
[19] = test system: Escherichia coli; test: Antimicrobial activity against Escherichia coli 10-2 after 18-24 hrs by two-fold serial dilution method; in short: as §1
[20] = test system: Staphylococcus epidermidis; test: Antimicrobial activity against extended spectrum beta-lactamases-producing methicillin-resistant Staphylococcus epidermidis 10-10 after 18-24 hrs by two-fold serial dilution method
In short: (§2)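 Agar twofold serial dilution MIC against clinical isolates. MIC was taken as the lowest concentration giving complete inhibition of bacterial growth after incubation at 35 °C for 18-24 h.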

[21] = test system: Pseudomonas aeruginosa; test: Antimicrobial activity against extended spectrum beta-lactamases-producing Pseudomonas aeruginosa 10-20 after 18-24 hrs by two-fold serial dilution method; in short: as §1
[22] = test system: Klebsiella pneumoniae; test: Antimicrobial activity against Klebsiella pneumoniae 10-4 after 18-24 hrs by two-fold serial dilution method; in short: as §1
[23] = test system: Pseudomonas aeruginosa; test: Antimicrobial activity against extended spectrum beta-lactamases-producing Pseudomonas aeruginosa 10-18 after 18-24 hrs by two-fold serial dilution method; in short: as §1
[24] = test system: Escherichia coli; test: Antimicrobial activity against Escherichia coli 10-3 after 18-24 hrs by two-fold serial dilution method; in short: as §1
[25] = test system: Pseudomonas aeruginosa; test: Antimicrobial activity against extended spectrum beta-lactamases-producing Pseudomonas aeruginosa 10-5 after 18-24 hrs by two-fold serial dilution method; in short: as §1
[26] = test system: Staphylococcus aureus; test: Antimicrobial activity against extended spectrum beta-lactamases-producing methicillin-resistant Staphylococcus aureus 10-11 after 18-24 hrs by two-fold serial dilution method; in short: as §2
[27] = test system: Enterococcus faecalis; test: Antimicrobial activity against Enterococcus faecalis 10-6 after 18-24 hrs by two-fold serial dilution method; in short: as §1
[28] = test system: Staphylococcus aureus; test: Antimicrobial activity against extended spectrum beta-lactamases-producing methicillin-resistant Staphylococcus aureus 10-15 after 18-24 hrs by two-fold serial dilution method; in short: as §2
[29] = test system: Escherichia coli; test: Antimicrobial activity against Escherichia coli 10-1 after 18-24 hrs by two-fold serial dilution method; in short: as §1
[30] = test system: Enterococcus faecium; test: Antimicrobial activity against Enterococcus faecium 10-9 after 18-24 hrs by two-fold serial dilution method; in short: as §1
[31] = test system: Enterococcus faecium; test: Antimicrobial activity against Enterococcus faecium 10-5 after 18-24 hrs by two-fold serial dilution method; in short: as §1
[32] = test system: Staphylococcus aureus; test: Antimicrobial activity against extended spectrum beta-lactamases-producing methicillin-sensitive Staphylococcus aureus 10-14 after 18-24 hrs by two-fold serial dilution method; in short: as §1
[33] = test system: Enterococcus faecalis; test: Antimicrobial activity against Enterococcus faecalis 10-5 after 18-24 hrs by two-fold serial dilution method; in short: as §1
[34] = test system: Klebsiella pneumoniae; test: Antimicrobial activity against Klebsiella pneumoniae 10-2 after 18-24 hrs by two-fold serial dilution method; in short: as §1
[35] = test system: Staphylococcus epidermidis; test: Antimicrobial activity against extended spectrum beta-lactamases-producing methicillin-resistant Staphylococcus epidermidis 10-13 after 18-24 hrs by two-fold serial dilution method; in short: as §2
[36] = test system: Escherichia coli; test: Antimicrobial activity against Escherichia coli ATCC 25922 after 18-24 hrs by two-fold serial dilution method; in short: as §1

| SMILES | MIC [1] | MIC [2] | MIC [3] | MIC [4] | MIC [5] | MIC [6] | MIC [7] | MIC [8] | MIC [9] | MIC [10] | MIC [11] | MIC [12] | MIC [13] | MIC [14] | MIC [15] | MIC [16] | MIC [17] | MIC [18] | MIC [19] | MIC [20] | also measured |
| --- | --- | --- | --- | --- | --- | --- | --- | --- | --- | --- | --- | --- | --- | --- | --- | --- | --- | --- | --- | --- | --- |
| COc1ccc(CO/N=C2\CN(c3nc4c(cc3F)c(=O)c(C(=O)O)cn4C3CC3)CC2CN)cc1OC.CS(=O)(=O)O (racemic) | 1 mg/L | 16 mg/L | 0.03 mg/L | 0.5 mg/L | 0.03 mg/L | 0.5 mg/L | 0.5 mg/L | 64 mg/L | 4 mg/L | 4 mg/L | > 128 mg/L | > 128 mg/L | 2 mg/L | > 128 mg/L | 4 mg/L | 8 mg/L | 1 mg/L | 2 mg/L | 8 mg/L | 0.5 mg/L | MIC [21]: 0.06 mg/L; MIC [22]: > 128 mg/L; MIC [23]: 4 mg/L; MIC [24]: 16 mg/L; MIC [25]: 2 mg/L; MIC [26]: 0.5 mg/L; MIC [27]: 2 mg/L; MIC [28]: 0.125 mg/L; MIC [29]: 16 mg/L; MIC [30]: 4 mg/L; MIC [31]: 4 mg/L; MIC [32]: 0.06 mg/L; MIC [33]: 0.5 mg/L; MIC [34]: 128 mg/L; MIC [35]: 0.25 mg/L; MIC [36]: 0.06 mg/L |
| COc1cc(Br)c(CO/N=C2\CN(c3nc4c(cc3F)c(=O)c(C(=O)O)cn4C3CC3)CC2CN)cc1OC.CS(=O)(=O)O (racemic) | > 128 mg/L | > 128 mg/L | > 128 mg/L | 1 mg/L | < 0.008 mg/L | 0.03 mg/L | 0.03 mg/L | > 128 mg/L | > 128 mg/L | 0.125 mg/L | > 128 mg/L | > 128 mg/L | > 128 mg/L | > 128 mg/L | 2 mg/L | > 128 mg/L | 2 mg/L | 0.5 mg/L | > 128 mg/L | 0.5 mg/L | MIC [21]: > 128 mg/L; MIC [22]: > 128 mg/L; MIC [23]: > 128 mg/L; MIC [24]: > 128 mg/L; MIC [25]: > 128 mg/L; MIC [26]: > 128 mg/L; MIC [27]: 4 mg/L; MIC [28]: 0.125 mg/L; MIC [29]: > 128 mg/L; MIC [30]: 64 mg/L; MIC [31]: 64 mg/L; MIC [32]: 0.5 mg/L; MIC [33]: 1 mg/L; MIC [34]: > 128 mg/L; MIC [35]: 0.25 mg/L; MIC [36]: 0.5 mg/L |
